According to ChEMBL document CHEMBL5252543, “Ester-prodrugs of ethambutol control its antibacterial activity and provide rapid screening for mycobacterial hydrolase activity” (2017):

Columns and labels:
Type in all cases: functional
Settings in all cases: 72 h, time 3 day
[1] = test system: Mycolicibacterium smegmatis; experiment: Antimicrobial activity against Mycobacterium smegmatis assessed as bacterial growth inhibition preincubated with PLE for 1 hr measured after 3 days by multimode plate reader analysis
Procedure, shortened: (§1)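 MIC99 in M. smegmatis with esterase pretreatment. The highest-concentration sample (50 μg/mL) was preincubated 1 h at RT with pig liver esterase (0.1 mg/mL), alone or with PMSF (1 mM), before serial dilution and 1:1 mixing with M. smegmatis in Middlebrook (final 25 to 0.012 μg/mL). Growth read as A600 after 72 h at 37 °C, 225 rpm.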

[2] = test system: Mycolicibacterium smegmatis; experiment: Antimicrobial activity against Mycobacterium smegmatis assessed as bacterial growth inhibition preincubated with PLE and PMSF for 1 hr measured after 3 days by multimode plate reader analysis; procedure, shortened: as §1
[3] = test system: Mycolicibacterium smegmatis; experiment: Antimicrobial activity against Mycobacterium smegmatis assessed as bacterial growth inhibition measured after 3 days by multimode plate reader analysis
Procedure, shortened: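 MIC99 in M. smegmatis broth. Compounds serially diluted in Middlebrook media, then diluted 1:1 with M. smegmatis in Middlebrook (final 25 μg/mL to 0.012 μg/mL). Plates grown 72 h at 37 °C, 225 rpm; growth read as A600.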

| MIC99 [1] | MIC99 [2] | MIC99 [3] | SMILES |
| --- | --- | --- | --- |
| 0.39 µg/mL | 6.2 µg/mL | 3.1 µg/mL | CC[C@@H](COC(=O)C1CCC1)NCCN[C@@H](CC)COC(=O)C1CCC1.Cl.Cl |
| 0.78 µg/mL | 25 µg/mL | 13 µg/mL | CC[C@@H](COC(=O)C1(C)CC1)NCCN[C@@H](CC)COC(=O)C1(C)CC1.Cl.Cl |
| 0.78 µg/mL | 6.3 µg/mL | 6.3 µg/mL | CC[C@@H](COC(=O)C(C)(C)C)NCCN[C@@H](CC)COC(=O)C(C)(C)C.Cl.Cl |
| 0.39 µg/mL | 6.3 µg/mL | 6.3 µg/mL | CC[C@@H](COC(=O)C(C)C)NCCN[C@@H](CC)COC(=O)C(C)C.Cl.Cl |
| 0.098 µg/mL | 0.098 µg/mL | 0.098 µg/mL | CC[C@@H](CO)NCCN[C@@H](CC)CO.Cl.Cl [ETHAMBUTOL HYDROCHLORIDE] |
| 0.2 µg/mL | 0.39 µg/mL | 6.3 µg/mL | CC[C@@H](COC(=O)CC(C)C)NCCN[C@@H](CC)COC(=O)CC(C)C.Cl.Cl |
| 0.2 µg/mL | 0.78 µg/mL | 1.6 µg/mL | CCC(CC)C(=O)OC[C@H](CC)NCCN[C@@H](CC)COC(=O)C(CC)CC.Cl.Cl |
| 0.78 µg/mL | 0.78 µg/mL | 0.78 µg/mL | CCC(=O)OC[C@H](CC)NCCN[C@@H](CC)COC(=O)CC.Cl.Cl |
| 0.098 µg/mL | 1.6 µg/mL | 6.3 µg/mL | CC[C@@H](COC(=O)C1CCCC1)NCCN[C@@H](CC)COC(=O)C1CCCC1.Cl.Cl |
